# An excerpt weighted towards active compounds, which were near 4% of everything screened.
# TAAR1 ag – human TAAR1 agonism; Q96RJ0; CHO RD-HGA16 TAAR1, Fluo-8 calcium fluorescence; vehicle wells 0%, saturating PEA agonist 100%; activation, % at 3 µM; actives 0.99% (n = 360,000);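 active = activation above the mean activation of all test compounds in the run plus 3 SD, cut at about 38% in these data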
#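 Repeats: no replicates (n 1) | Material: CHO-derived RD-HGA16 cells with stable Gα16 and human TAAR1 | Technique: Kinetic Fluo-8 calcium fluorescence | Schedule: 17-24 h seeding, 75 min 37 °C dye, 30 min RT | Evaluation: % activation from peak over basal fluorescence ratio, DMSO-to-PEA scaled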
# TAAR1 antagonist – human TAAR1 antagonism; inhibition, % at 3 µM; actives 1.5% (n = 360,000); Q96RJ0; CHO RD-HGA16 TAAR1, Fluo-8 calcium fluorescence, antagonist;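 active = inhibition above a per-plate cutoff, the mean inhibition of test compounds on that plate plus 3 SD, cut at about 49% in these data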
#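 Test system: RD-HGA16 CHO cells with stable hTAAR1 and Gα16 / Probe or stimulus: EC80 β-phenethylamine stimulus / Times: seeding 17-24 h prior, 75-min 37 °C, 30-min RT dye loading / Detection: Fluo-8 calcium-sensitive fluorescence / Read-out basis: % inhibition scaled between DMSO and EC80 PEA controls / Repeats: singlicate, one well per test compound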
# OX1R antag-1 – OX1R (human) antagonism; O43613; OX1R-expressing cells, FRET antagonist read-out; inhibition, % at 6.6 µM; actives 1.8% (n = 330,000); AID 485270; in the data active = inhibition mostly above about 38%, no sharp cut-off; inactive = mostly below about 40%
# Target sequence (O43613 whole entry, looked up): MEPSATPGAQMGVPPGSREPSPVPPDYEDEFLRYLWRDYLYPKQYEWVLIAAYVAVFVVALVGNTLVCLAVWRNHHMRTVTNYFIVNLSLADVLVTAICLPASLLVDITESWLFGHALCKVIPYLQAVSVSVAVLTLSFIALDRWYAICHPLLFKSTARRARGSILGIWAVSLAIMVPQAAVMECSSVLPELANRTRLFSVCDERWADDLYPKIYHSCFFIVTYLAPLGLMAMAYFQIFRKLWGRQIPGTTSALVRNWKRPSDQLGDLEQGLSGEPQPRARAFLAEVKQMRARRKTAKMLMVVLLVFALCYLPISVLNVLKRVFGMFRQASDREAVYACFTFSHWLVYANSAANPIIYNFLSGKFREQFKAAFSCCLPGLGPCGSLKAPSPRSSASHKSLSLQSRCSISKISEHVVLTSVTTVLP
# CHO parental Ca – counter-screen: ATP calcium response change in parental CHO cells. parental CHO-K1, ATP-induced calcium, Fluo-8 fluorescence. inhibition, % at 5.6 µM. actives 0.63% (n = 330,000). AID 463079;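 active = inhibition above that plate's mean sample inhibition plus 3 SD, cut at about 26% in these data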
#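 Material – parental CHO cells · Reagent – ATP stimulus · Compound – single nominal dose of 5.6 µM per compound · Detection – Fluo-8 fluorescence · Read-out basis – percent inhibition of calcium signal · Controls – ATP-challenged DMSO wells low, unchallenged DMSO wells high · Repeats – no replicates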
# OX1R antag-2 – blocks the human orexin 1 receptor | CHO/OX1R cells, Fluo-8 calcium fluorescence, orexin A | inhibition, % at 5 µM | actives 0.43% (n = 330,000);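 active = inhibition above its plate's threshold, mean inhibition of all tested compounds on the plate plus 3 SD, cut at about 37% in these data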
# OX1R Ca confirm – confirmation of human orexin 1 receptor antagonists. shares compounds with OX1R antag-2. CHO/OX1R cells, orexin A calcium Fluo-8 fluorescence. inhibition, % at 5 µM. actives 38% (n = 1,100). AID 492963; in the data active = inhibition above about 29%
# CHO Ca triplic – counter-screen: parental CHO calcium response change, triplicate; actives 9.3% (n = 1,100); shares compounds with OX1R antag-2; inhibition, % at 5.6 µM; AID 492965; parental CHO-K1, ATP-induced calcium, Fluo-8 fluorescence;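 active = inhibition above a per-plate limit, the mean inhibition of that plate's test compounds plus 3 SD, cut at about 25% in these data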
# OX1R HTRF confirm – OX1R (human) antagonism, HTRF confirmed | shares compounds with OX1R antag-1 | OX1R-expressing cells, HTRF antagonist assay | inhibition, % at 6.6 µM | actives 49% (n = 1,800) | AID 492964; in the data active = inhibition above about 55%;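 note: CHO cells expressing OX1R stimulated with orexin A at about EC80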
# CHO-K1 HTRF – counter-screen: parental CHO-K1 HTRF response; shares compounds with OX1R antag-1; parental CHO-K1 cells, HTRF counterscreen; inhibition, % at 6.6 µM; actives 48% (n = 1,800); in the data active = inhibition above about 17%
# A number is an active result; . = inactive; / = no result shown.
SMILES,TAAR1 ag,TAAR1 antagonist,OX1R antag-1,CHO parental Ca,OX1R antag-2,OX1R Ca confirm,CHO Ca triplic,OX1R HTRF confirm,CHO-K1 HTRF
CC(=O)c1ccc(S(=O)(=O)N2CCC(NC(=O)c3ccccc3)CC2)cc1,.,.,/,/,/,/,/,/,/
Cc1cc(N/N=C\c2ccccc2)nc(-c2ccccc2O)n1,.,.,.,.,.,/,/,/,/
O=C(CN1CCN(CC(=O)Nc2ccc3c(c2)OC2(CCCCC2)O3)CC1)Nc1cccc(F)c1,.,.,/,/,/,/,/,/,/
N#Cc1ccccc1NC(=O)CSC1=Nc2ccccc2C2CC=NN12 (stereo not drawn),.,.,84.6,.,.,.,.,.,.
N#Cc1ccc(S(=O)(=O)N2CCN(Cc3cccs3)CC2)cc1,.,.,.,.,.,/,/,/,/
CN(CC(=O)Nc1cccc(F)c1)C(=O)c1cccc(S(=O)(=O)N2CCN(c3ccc(F)cc3)CC2)c1,.,.,/,/,/,/,/,/,/
Cc1ccc(OCC(=O)Nc2cc(S(=O)(=O)N3CCCCC3)ccc2N2CCN(C)CC2)c(C)c1,.,.,.,.,.,/,/,/,/
CCn1c(C)csc1=NC(=O)c1ccccc1O,.,.,95.0,.,54.0,41.8,.,90.5,.
COc1ccc(NC(=O)CC2C(=O)N(c3ccc(OC)cc3)C(=O)N2Cc2ccc(OC)c(OC)c2)cc1 (stereo not drawn),.,.,.,.,.,/,/,/,/
CN(Cc1ccccc1)S(=O)(=O)c1ccc2c(c1)n(C)c(=O)c(=O)n2C,.,.,.,.,.,.,.,/,/
CSC1=NSC2=NC(=O)/C(=C/c3coc4ccccc4c3=O)C(=N)N12,374.6,104.4,77.7,.,65.9,.,.,.,.
OC(CN1c2ccccc2Sc2ccccc21)Cn1nnc2ccccc21 (stereo not drawn),.,.,62.8,.,.,30.9,.,.,.
Cc1cc(C(=O)CN2C(=O)NC3(CCCc4sccc43)C2=O)c(C)n1-c1ccccc1 (stereo not drawn),.,.,85.2,.,38.3,34.8,.,79.8,.
O/N=C/c1cccc[n+]1CCCCCC[n+]1ccccc1/C=N/O,.,.,/,/,/,/,/,/,/
OCCn1c(SCCOc2ccccc2F)nc2ccccc21,.,.,104.7,.,52.3,.,.,.,.
O=C1c2ccccc2NC(c2c(Cl)cccc2Cl)N1Cc1ccccc1 (stereo not drawn),.,.,82.2,.,.,.,.,.,.
COc1cc(C(=O)OCC(=O)N2c3ccccc3NC(=O)C2(C)C)ccc1OCC(C)C,.,66.6,56.0,.,.,.,.,56.2,.
CCc1ccc(NC(=O)c2ccc(F)c(S(=O)(=O)NCC3COc4ccccc4O3)c2)cc1 (stereo not drawn),.,.,55.7,.,.,.,30.0,.,.
COc1ccc(Cc2nc3ccc(C(=O)N(C)CCc4cnn(C)c4)cc3o2)cc1OC,.,.,/,/,/,/,/,/,/
COc1cccc(NC(=O)CN(c2ccccc2OC)S(=O)(=O)c2cccs2)c1,.,.,.,.,.,.,.,/,/
O=C(CSc1nc2ncccc2[nH]1)Nc1ccccc1-c1ccccc1,.,.,71.7,.,.,31.1,.,72.0,.
CN1CCN(CCN2CCn3c2nc2ccccc23)CC1,.,.,.,.,.,/,/,/,/
c1ccc(Nc2nc(N3CCCC3)nc(N3CCOCC3)n2)cc1,.,.,.,.,.,/,/,/,/
COc1ccc(-c2[nH]ncc2N=Nc2ccccc2)cc1,.,.,98.2,.,.,.,.,.,.
O=S(=O)(Nc1ccc(S(=O)(=O)Nc2ccccc2)cc1)c1ccccc1,.,.,.,.,.,.,.,/,/
